Measurements as given in ChEMBL document CHEMBL4130578, “Synthesis, biological evaluation and structure-activity relationship studies of hederacolchiside E and its derivatives as potential anti-Alzheimer agents” (Eur J Med Chem, 2018).
Calls of active or inactive are those of the source. The rule behind the calls is not given here.

Columns and labels:
PC-12 [1] = assay: Cytoprotection against H2O2-induced cell injury in rat PC12 cells assessed as increase in cell viability preincubated for 12 hrs followed by H2O2 addition measured after 12 hrs by MTT assay; assay type: functional, cell-based
In short: (§1)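 PC12 cells grown in RPMI-1640 with 15% FBS and penicillin/streptomycin, subcultured every 2 days and cultured 8 days before use. Cells seeded at 1 × 10^4/well, after 12 h pretreated with compound 12 h, then exposed to 200 µM H2O2 for 12 h. MTT added for 4 h, formazan dissolved in DMSO, OD 490 nm read. Viability given as % of untreated control, mean ± SD, n = 3, ANOVA with Dunnett's test.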

PC-12 [2] = assay: Cytoprotection against amyloid beta (1 to 42)-induced cell injury in rat PC12 cells assessed as cell viability at 50 uM preincubated for 12 hrs followed by amyloid beta (1 to 42) addition measured after 12 hrs by MTT assay (reference value: 55.3 +/- 1.5%); assay type: functional; settings: read-out: Activity
PC-12 [3] = assay: Cytoprotection against amyloid beta (1 to 42)-induced cell injury in rat PC12 cells assessed as cell viability at 10 uM preincubated for 12 hrs followed by amyloid beta (1 to 42) addition measured after 12 hrs by MTT assay (reference value: 55.3 +/- 1.5%); assay type: functional; settings: read-out: Activity
PC-12 [4] = assay: Cytoprotection against amyloid beta (1 to 42)-induced damage in rat PC12 cells assessed as reduction in intracellular MDA level preincubated with cells followed by amyloid beta (1 to 42) addition measured after 24 hrs by TBA assay; assay type: functional, cell-based
In short: (§2)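 For the MDA readout, PC12 cells were given 40 µM Aβ1-42 for 24 h with or without compound (10, 50, 100 µM). Samples were mixed with two volumes of TBA reagent (0.375% TBA, 15% trichloroacetic acid, 0.1 mM EDTA) and heated at 95 °C for 40 min. After cooling and centrifugation at 3000 × g for 10 min, supernatant A532 was read. Mean ± SD, n = 3.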

PC-12 [5] = assay: Cytoprotection against amyloid beta (1 to 42)-induced toxicity in rat PC12 cells assessed as LDH release at 50 uM preincubated with cells followed by amyloid beta (1 to 42) addition measured after 24 hrs by LDH assay (reference value: 153%); assay type: functional
PC-12 [6] = assay: Cytoprotection against amyloid beta (1 to 42)-induced oxidative damage in rat PC12 cells assessed as intracellular ROS level at 50 uM preincubated with cells followed by amyloid beta (1 to 42) addition measured after 24 hrs by DCFH-DA staining based flow cytometry (reference value: 51.4%); assay type: functional
PC-12 [7] = assay: Cytoprotection against amyloid beta (1 to 42)-induced damage in rat PC12 cells assessed as intracellular MDA level at 50 uM preincubated with cells followed by amyloid beta (1 to 42) addition measured after 24 hrs by TBA assay; assay type: functional; in short: as §2
PC-12 [8] = assay: Cytoprotection against amyloid beta (1 to 42)-induced oxidative damage in rat PC12 cells assessed as reduction in intracellular ROS level preincubated with cells followed by amyloid beta (1 to 42) addition measured after 24 hrs by DCFH-DA staining based flow cytometry; assay type: functional, cell-based
PC-12 [9] = assay: Cytoprotection against amyloid beta (1 to 42)-induced toxicity in rat PC12 cells assessed as LDH release at 100 uM preincubated with cells followed by amyloid beta (1 to 42) addition measured after 24 hrs by LDH assay (reference value: 153%); assay type: functional
PC-12 [10] = assay: Cytoprotection against amyloid beta (1 to 42)-induced cell injury in rat PC12 cells assessed as cell viability at 100 uM preincubated for 12 hrs followed by amyloid beta (1 to 42) addition measured after 12 hrs by MTT assay (reference value: 55.3 +/- 1.5%); assay type: functional; settings: read-out: Activity
PC-12 [11] = assay: Cytoprotection against amyloid beta (1 to 42)-induced damage in rat PC12 cells assessed as intracellular MDA level at 10 uM preincubated with cells followed by amyloid beta (1 to 42) addition measured after 24 hrs by TBA assay; assay type: functional; in short: as §2
PC-12 [12] = assay: Cytoprotection against amyloid beta (1 to 42)-induced oxidative damage in rat PC12 cells assessed as intracellular ROS level at 100 uM preincubated with cells followed by amyloid beta (1 to 42) addition measured after 24 hrs by DCFH-DA staining based flow cytometry (reference value: 51.4%); assay type: functional
PC-12 [13] = assay: Cytoprotection against amyloid beta (1 to 42)-induced oxidative damage in rat PC12 cells assessed as intracellular ROS level at 10 uM preincubated with cells followed by amyloid beta (1 to 42) addition measured after 24 hrs by DCFH-DA staining based flow cytometry (reference value: 51.4%); assay type: functional
PC-12 [14] = assay: Cytoprotection against amyloid beta (1 to 42)-induced damage in rat PC12 cells assessed as intracellular MDA level at 100 uM preincubated with cells followed by amyloid beta (1 to 42) addition measured after 24 hrs by TBA assay; assay type: functional; in short: as §2
PC-12 [15] = assay: Cytoprotection against amyloid beta (1 to 42)-induced toxicity in rat PC12 cells assessed as LDH release at 10 uM preincubated with cells followed by amyloid beta (1 to 42) addition measured after 24 hrs by LDH assay (reference value: 153%); assay type: functional
PC-12 [16] = assay: Cytoprotection against H2O2-induced cell injury in rat PC12 cells assessed as increase in cell viability at 1 to 10 uM preincubated for 12 hrs followed by H2O2 addition measured after 12 hrs by MTT assay; assay type: functional, cell-based; in short: as §1
PC-12 [17] = assay: Cytotoxicity against rat PC12 cells assessed as decrease in cell viability at 50 uM after 12 hrs by MTT assay; assay type: cell-based; settings: pc-12, 12 h
PC-12 [18] = assay: Cytotoxicity against rat PC12 cells assessed as decrease in cell viability at high concentration after 12 hrs by MTT assay; assay type: cell-based; settings: pc-12, 12 h

Compound | Activity (PC-12 [1]) | viability at 50 µM (PC-12 [2]) [%] | viability at 10 µM (PC-12 [3]) [%] | viability at 100 µM (PC-12 [10]) [%] | further results
C[C@@H]1O[C@@H](O[C@H]2[C@H](O[C@H]3CC[C@]4(C)[C@H]5CC=C6[C@@H]7CC(C)(C)CC[C@]7(C(=O)O[C@@H]7O[C@H](CO[C@@H]8O[C@H](CO)[C@@H](O[C@@H]9O[C@@H](C)[C@H](O)[C@@H](O)[C@H]9O)[C@H](O)[C@H]8O)[C@@H](O)[C@H](O)[C@H]7O)CC[C@@]6(C)[C@]5(C)CC[C@H]4C3(C)C)OC[C@H](O[C@@H]3OC[C@@H](O)[C@H](O)[C@H]3O)[C@@H]2O)[C@H](O)[C@H](O)[C@H]1O | Dose-dependent effect | 55.7 | 52.7 | – | –
C[C@@H]1O[C@@H](O[C@H]2[C@H](O[C@H]3CC[C@]4(C)[C@H]5CC=C6[C@@H]7CC(C)(C)CC[C@]7(C(=O)O[C@@H]7O[C@H](CO[C@@H]8O[C@H](CO)[C@@H](O[C@@H]9O[C@@H](C)[C@H](O)[C@@H](O)[C@H]9O)[C@H](O)[C@H]8O)[C@@H](O)[C@H](O)[C@H]7O)CC[C@@]6(C)[C@]5(C)CC[C@H]4C3(C)C)OC[C@H](O[C@@H]3O[C@H](CO)[C@@H](O)[C@H]3O)[C@@H]2O)[C@H](O)[C@H](O)[C@H]1O | Dose-dependent effect | 57.9 | 58.5 | – | –
C[C@@H]1O[C@@H](O[C@H]2[C@H](O[C@H]3CC[C@]4(C)[C@H]5CC=C6[C@@H]7CC(C)(C)CC[C@]7(C(=O)O[C@@H]7O[C@H](CO[C@@H]8O[C@H](CO)[C@@H](O[C@@H]9O[C@@H](C)[C@H](O)[C@@H](O)[C@H]9O)[C@H](O)[C@H]8O)[C@@H](O)[C@H](O)[C@H]7O)CC[C@@]6(C)[C@]5(C)CC[C@H]4C3(C)C)OC[C@H](O[C@@H]3O[C@H](CO)[C@@H](O)[C@H](O)[C@H]3O)[C@@H]2O)[C@H](O)[C@H](O)[C@H]1O | Dose-dependent effect | 65.8 | 57 | 70.4 | Activity (PC-12 [4]): Dose-dependent effect; Activity (PC-12 [5]): 138.5%; Activity (PC-12 [6]): 35%; Activity (PC-12 [7]): 1.9 nmol/mL; Activity (PC-12 [8]): Dose-dependent effect; Activity (PC-12 [9]): 126.7%; Activity (PC-12 [11]): 2.5 nmol/mL; Activity (PC-12 [12]): 29.2%; Activity (PC-12 [13]): 43%; Activity (PC-12 [14]): 1.3 nmol/mL; Activity (PC-12 [15]): 147.4%
C[C@@H]1O[C@@H](O[C@H]2[C@H](O)[C@@H](O)[C@H](OC[C@H]3O[C@@H](OC(=O)[C@]45CCC(C)(C)C[C@H]4C4=CC[C@@H]6[C@@]7(C)CC[C@H](O[C@@H]8OC[C@H](O)[C@H](O)[C@H]8O)C(C)(C)[C@@H]7CC[C@@]6(C)[C@]4(C)CC5)[C@H](O)[C@@H](O)[C@@H]3O)O[C@@H]2CO)[C@H](O)[C@H](O)[C@H]1O [CIWUJIANOSIDE C3] | – | 69.9 | 55.9 | 79.1 | Activity (PC-12 [4]): Dose-dependent effect; Activity (PC-12 [5]): 134.4%; Activity (PC-12 [16]): Active; Activity (PC-12 [6]): 30.7%; Activity (PC-12 [7]): 1.6 nmol/mL; Activity (PC-12 [8]): Dose-dependent effect; Activity (PC-12 [9]): 126.3%; Activity (PC-12 [11]): 2 nmol/mL; Activity (PC-12 [12]): 20.6%; Activity (PC-12 [17]): Toxic; Activity (PC-12 [13]): 45%; Activity (PC-12 [14]): 1.2 nmol/mL; Activity (PC-12 [15]): 143.7%
C[C@@H]1O[C@@H](O[C@H]2[C@H](O[C@H]3CC[C@]4(C)[C@H]5CC=C6[C@@H]7CC(C)(C)CC[C@]7(C(=O)O[C@@H]7O[C@H](CO[C@@H]8O[C@H](CO)[C@@H](O[C@@H]9O[C@@H](C)[C@H](O)[C@@H](O)[C@H]9O)[C@H](O)[C@H]8O)[C@@H](O)[C@H](O)[C@H]7O)CC[C@@]6(C)[C@]5(C)CC[C@H]4C3(C)C)OC[C@H](O[C@@H]3O[C@@H](C)[C@H](O)[C@@H](O)[C@H]3O)[C@@H]2O)[C@H](O)[C@H](O)[C@H]1O | Dose-dependent effect | 68.4 | 61.4 | 74.6 | –
C[C@@H]1O[C@@H](O[C@H]2[C@H](O[C@H]3CC[C@]4(C)[C@H]5CC=C6[C@@H]7CC(C)(C)CC[C@]7(C(=O)O[C@@H]7O[C@H](CO[C@@H]8O[C@H](CO)[C@@H](O)[C@H](O)[C@H]8O)[C@@H](O)[C@H](O)[C@H]7O)CC[C@@]6(C)[C@]5(C)CC[C@H]4C3(C)C)OC[C@H](O[C@@H]3O[C@H](CO)[C@@H](O)[C@H](O)[C@H]3O)[C@@H]2O)[C@H](O)[C@H](O)[C@H]1O | – | 19.8 | 29.5 | – | Activity (PC-12 [18]): Toxic
C[C@@H]1O[C@@H](O[C@H]2[C@H](O[C@H]3CC[C@]4(C)[C@H]5CC=C6[C@@H]7CC(C)(C)CC[C@]7(C(=O)O[C@@H]7O[C@H](CO[C@@H]8O[C@H](CO)[C@@H](O[C@@H]9O[C@@H](C)[C@H](O)[C@@H](O)[C@H]9O)[C@H](O)[C@H]8O)[C@@H](O)[C@H](O)[C@H]7O)CC[C@@]6(C)[C@]5(C)CC[C@H]4C3(C)C)OC[C@H](O[C@@H]3OC[C@H](O)[C@H](O)[C@H]3O)[C@@H]2O)[C@H](O)[C@H](O)[C@H]1O | Dose-dependent effect | 59.7 | 58.3 | – | –
C[C@@H]1O[C@@H](O[C@H]2[C@H](O[C@H]3CC[C@]4(C)[C@H]5CC=C6[C@@H]7CC(C)(C)CC[C@]7(C(=O)O[C@@H]7O[C@H](CO[C@@H]8O[C@H](CO)[C@@H](O[C@@H]9O[C@@H](C)[C@H](O)[C@@H](O)[C@H]9O)[C@H](O)[C@H]8O)[C@@H](O)[C@H](O)[C@H]7O)CC[C@@]6(C)[C@]5(C)CC[C@H]4C3(C)C)OC[C@H](O)[C@@H]2O)[C@H](O)[C@H](O)[C@H]1O [HEDERASAPONIN B] | – | 60.3 | 54.3 | – | Activity (PC-12 [16]): Active; Activity (PC-12 [17]): Toxic
C[C@@H]1O[C@@H](O[C@H]2[C@H](O[C@H]3CC[C@]4(C)[C@H]5CC=C6[C@@H]7CC(C)(C)CC[C@]7(C(=O)O[C@@H]7O[C@H](CO[C@@H]8O[C@H](CO)[C@@H](O[C@@H]9O[C@@H](C)[C@H](O)[C@@H](O)[C@H]9O)[C@H](O)[C@H]8O)[C@@H](O)[C@H](O)[C@H]7O)CC[C@@]6(C)[C@]5(C)CC[C@H]4C3(C)C)OC[C@H](O[C@@H]3O[C@H](CO)[C@H](O)[C@H](O)[C@H]3O)[C@@H]2O)[C@H](O)[C@H](O)[C@H]1O | Dose-dependent effect | 58.6 | 52.6 | – | –
C[C@@H]1O[C@@H](O[C@H]2[C@H](O[C@H]3CC[C@]4(C)[C@H]5CC=C6[C@@H]7CC(C)(C)CC[C@]7(C(=O)O[C@@H]7O[C@H](CO)[C@@H](O)[C@H](O)[C@H]7O)CC[C@@]6(C)[C@]5(C)CC[C@H]4C3(C)C)OC[C@H](O[C@@H]3O[C@H](CO)[C@@H](O)[C@H](O)[C@H]3O)[C@@H]2O)[C@H](O)[C@H](O)[C@H]1O | – | 10.3 | 14.5 | – | Activity (PC-12 [18]): Toxic
